The record followed here is ChEMBL document CHEMBL3751740, “New MKLP-2 inhibitors in the paprotrain series: Design, synthesis and biological evaluations” (Bioorg Med Chem, 2016).

Assay [1] has as its target T1, Kinesin-like protein KIF23 (Homo sapiens) (UniProt Q02241).
T1 sequence (whole entry): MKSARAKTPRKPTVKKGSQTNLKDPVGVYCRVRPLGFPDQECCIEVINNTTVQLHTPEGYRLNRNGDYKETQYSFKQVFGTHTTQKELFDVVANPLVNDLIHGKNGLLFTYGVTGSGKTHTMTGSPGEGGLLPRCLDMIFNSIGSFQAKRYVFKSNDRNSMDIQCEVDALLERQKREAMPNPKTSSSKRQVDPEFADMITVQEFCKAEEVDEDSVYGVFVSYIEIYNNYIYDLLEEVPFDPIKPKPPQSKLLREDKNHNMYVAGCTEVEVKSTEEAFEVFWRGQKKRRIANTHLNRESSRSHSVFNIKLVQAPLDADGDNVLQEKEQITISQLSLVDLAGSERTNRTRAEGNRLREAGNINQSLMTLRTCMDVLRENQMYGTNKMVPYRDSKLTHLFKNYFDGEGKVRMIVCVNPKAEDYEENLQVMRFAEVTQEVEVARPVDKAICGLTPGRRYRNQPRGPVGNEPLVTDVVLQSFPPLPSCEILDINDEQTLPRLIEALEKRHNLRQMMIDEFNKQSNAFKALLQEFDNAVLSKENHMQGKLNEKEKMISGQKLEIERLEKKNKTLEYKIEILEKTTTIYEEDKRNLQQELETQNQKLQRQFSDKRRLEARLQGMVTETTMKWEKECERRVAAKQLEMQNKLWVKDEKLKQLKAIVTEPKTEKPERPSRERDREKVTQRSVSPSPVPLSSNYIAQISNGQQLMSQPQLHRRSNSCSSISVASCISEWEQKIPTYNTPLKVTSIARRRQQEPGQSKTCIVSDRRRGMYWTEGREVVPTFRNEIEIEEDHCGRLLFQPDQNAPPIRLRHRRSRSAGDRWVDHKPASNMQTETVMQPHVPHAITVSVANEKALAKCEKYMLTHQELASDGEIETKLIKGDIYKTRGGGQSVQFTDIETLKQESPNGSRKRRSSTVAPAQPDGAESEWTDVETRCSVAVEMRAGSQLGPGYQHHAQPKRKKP
Kind of assay: Inhibition of porcine brain microtubule-stimulated human recombinant GST-tagged MKLP1 ATPase activity at 1 mM by microplate reader in presence of Mg2+ ATP relative to control. The method, boiled down:
(§1)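 Motor domain at 15 µM final, in 7.5 mM PIPES-NaOH pH 7.0 with […], 10 µM Taxol, ELIPA 1 and 2 reagents and 1.25 mg/mL microtubules. AMP-PNP, a slowly hydrolysable ATP analog and general ATPase inhibitor, tested at 1 mM. Reaction started with 1 mM Mg2+ATP at 22 °C and read kinetically at 360 nm. Run in triplicate.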

Assay [2] concerns the target T2, Kinesin-1 heavy chain (Homo sapiens) (UniProt P33176).
T2 sequence (whole entry): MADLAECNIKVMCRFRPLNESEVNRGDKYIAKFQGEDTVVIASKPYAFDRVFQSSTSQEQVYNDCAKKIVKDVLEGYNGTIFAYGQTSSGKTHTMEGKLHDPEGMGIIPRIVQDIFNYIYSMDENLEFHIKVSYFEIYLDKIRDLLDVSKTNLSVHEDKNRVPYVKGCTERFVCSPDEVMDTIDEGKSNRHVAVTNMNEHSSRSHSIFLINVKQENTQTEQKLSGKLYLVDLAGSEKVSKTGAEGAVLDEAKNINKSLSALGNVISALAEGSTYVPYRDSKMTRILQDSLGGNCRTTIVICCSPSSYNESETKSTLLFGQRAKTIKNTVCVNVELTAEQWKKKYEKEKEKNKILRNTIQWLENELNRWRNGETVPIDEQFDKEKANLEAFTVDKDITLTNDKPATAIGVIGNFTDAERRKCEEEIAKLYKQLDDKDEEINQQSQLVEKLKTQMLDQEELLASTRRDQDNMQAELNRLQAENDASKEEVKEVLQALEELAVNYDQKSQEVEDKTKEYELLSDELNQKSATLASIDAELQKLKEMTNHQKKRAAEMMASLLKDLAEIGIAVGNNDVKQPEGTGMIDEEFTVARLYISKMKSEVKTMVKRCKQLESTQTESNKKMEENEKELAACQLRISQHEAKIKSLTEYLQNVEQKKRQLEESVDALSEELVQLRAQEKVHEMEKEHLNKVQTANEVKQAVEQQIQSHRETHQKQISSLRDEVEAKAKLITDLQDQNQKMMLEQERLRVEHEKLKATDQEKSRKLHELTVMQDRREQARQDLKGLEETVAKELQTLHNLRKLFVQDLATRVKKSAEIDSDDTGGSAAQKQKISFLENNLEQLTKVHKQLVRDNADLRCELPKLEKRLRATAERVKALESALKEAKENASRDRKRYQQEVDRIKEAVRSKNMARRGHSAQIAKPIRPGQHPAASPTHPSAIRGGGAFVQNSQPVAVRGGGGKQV
Kind of assay: Inhibition of porcine brain microtubule-stimulated human recombinant GST-tagged Kif5B ATPase activity at 1 mM by microplate reader in presence of Mg2+ ATP relative to control. A digest of the protocol: as §1

Assay [3] relates to A549. Kind of assay: Growth inhibition of human A549 cells incubated for 4 days by WST-1 assay. Particulars: A549, 96 h. The assay is classed as functional. A digest of the protocol: (§2)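 Cells were kept at 37 °C under 5% CO2 and plated on day 0 at 500–5000 cells/well. On day 1 they received ten concentrations from 0.0025 to 50 µM (final), in triplicate. On day 4 WST-1 was added, followed by 30 min–4 h incubation and absorbance at 450 nm. GI50 is the concentration killing 50% of cells.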

In assay [4] the test system is K562. Kind of assay: Growth inhibition of human K562 cells incubated for 4 days by WST-1 assay. The class given is functional. The conditions noted are these: K562, 96 h. A digest of the protocol: as §2
For assay [5], the system named is HepG2. Kind of assay: Growth inhibition of human HepG2 cells incubated for 4 days by WST-1 assay. The class given is functional. The conditions noted are these: HepG2, 96 h. The method, boiled down:
as §2

The nature of assay [6]: Growth inhibition of human PK59 cells incubated for 4 days by WST-1 assay. The assay is classed as functional. Particulars: PK-59, 96 h. The method, boiled down: as §2

In the case of `Nc1ncnc2c1ncn2[C@@H]1O[C@H](COP(=O)(O)OP(=O)(O)NP(=O)(O)O)[C@@H](O)[C@H]1O`, the inhibition in assay [1] and in assay [2] was over 30% in each case.
As for `COc1ccc2[nH]cc(/C(C#N)=C/c3cccnc3)c2c1`, the concentration for 50% growth inhibition (GI50) in assay [3] is 9.4 µM; in assay [4], 4 µM; in assay [5], over 50 µM; in assay [6] it was over 50 µM.
